Measurements published in ChEMBL document CHEMBL3997777, “Pterosin Sesquiterpenoids from Pteris cretica as Hypolipidemic Agents via Activating Liver X Receptors” (J Nat Prod, 2016).
The source made the active and inactive calls. The rule behind the calls is not given here.

How the values were obtained:
[1] = Cytotoxicity against HEK293T cells assessed as cell viability at 10 uM after 24 hrs by MTT assay relative to control; format: cell-based, HEK-293T; conditions: human, read-out: Activity
How it was run: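 HEK 293T cells in DMEM/10% FBS at 37 °C, 5% CO2, exposed to compounds at 10 μM for 24 h in triplicate. MTT (2.5 mg/mL) added for 4 h, then DMSO. Absorbance read at 492 nm after 20 min shaking. Survival = (A sample − A blank)/(A control − A blank) × 100%.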

[2] = species: Mus musculus; assay: Activation of LXR in mouse 3T3L1 preadipocytes assessed as decrease in triglyceride level up to 10 uM […] measured on day 6 by Oil Red O staining based assay; format: cell-based
How it was run: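 3T3-L1 adipocytes differentiated over 6 days (IBMX/dexamethasone/insulin/biotin for 3 days, then insulin only), compound in DMSO present throughout. Day 6 cells fixed in 4% formaldehyde for 1 h at room temperature, then stained with 0.35% Oil Red O stock diluted 3:2 in water for 30 min at 60 °C. Washed, then imaged at 4× magnification.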

[3] = species: Mus musculus; assay: Activation of LXR in mouse 3T3L1 preadipocytes assessed as decrease in triglyceride level for 3 days measured on day 6; format: cell-based
How it was run: (§1)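 3T3-L1 cells grown in DMEM/10% FBS. Two days post-confluence (day 0), switched to differentiation medium (insulin 2 μg/mL, dexamethasone 100 ng/mL, IBMX 0.5 mM, biotin 10 ng/mL) for 3 days, then insulin-only medium for 3 more days. Compounds in DMSO (<0.1%) present throughout differentiation. Day 6 cells PBS-washed and lysed, TG measured by kit, expressed relative to vehicle; mean ± SD, three independent experiments.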

[4] = target: T1, Oxysterols receptor LXR-alpha (Homo sapiens) (UniProt Q13133); assay: Activation of human LXRalpha expressed in HEK293 cells co-expressing human RXRalpha at 10 uM after 20 hrs by luciferase reporter gene assay; format: cell-based
T1 sequence (whole entry): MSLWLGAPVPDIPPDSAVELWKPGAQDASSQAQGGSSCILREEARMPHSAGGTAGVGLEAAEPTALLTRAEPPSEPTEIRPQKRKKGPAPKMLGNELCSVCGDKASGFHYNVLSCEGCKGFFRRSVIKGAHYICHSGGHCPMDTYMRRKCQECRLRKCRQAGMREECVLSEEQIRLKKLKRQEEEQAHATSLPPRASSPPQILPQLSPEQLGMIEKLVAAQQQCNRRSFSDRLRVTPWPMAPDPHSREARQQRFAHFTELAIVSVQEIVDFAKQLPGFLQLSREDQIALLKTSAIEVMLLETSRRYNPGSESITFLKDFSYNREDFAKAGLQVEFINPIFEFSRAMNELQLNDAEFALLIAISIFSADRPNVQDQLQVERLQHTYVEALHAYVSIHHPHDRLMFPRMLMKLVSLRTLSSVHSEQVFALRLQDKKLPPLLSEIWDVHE
How it was run: (§2)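 HEK 293T cells seeded at 3 × 10^4/well and attached 12 h. Cotransfected by lipofection with hLXRα or rLXRβ receptor plasmid plus hRXRα, a DR-4 LXRE firefly luciferase reporter and a CMV renilla control. Compounds added 10 h later; 0.1% DMSO vehicle. Luminescence read 20 h after treatment, firefly normalized to renilla, fold over vehicle; mean ± SD, three independent experiments.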

[5] = target: T2, Oxysterols receptor LXR-beta (Rattus norvegicus) (UniProt Q62755); assay: Activation of rat LXRbeta expressed in HEK293 cells co-expressing human RXRalpha at 10 uM after 20 hrs by luciferase reporter gene assay; format: cell-based; how it was run: as §2
T2 sequence (whole entry): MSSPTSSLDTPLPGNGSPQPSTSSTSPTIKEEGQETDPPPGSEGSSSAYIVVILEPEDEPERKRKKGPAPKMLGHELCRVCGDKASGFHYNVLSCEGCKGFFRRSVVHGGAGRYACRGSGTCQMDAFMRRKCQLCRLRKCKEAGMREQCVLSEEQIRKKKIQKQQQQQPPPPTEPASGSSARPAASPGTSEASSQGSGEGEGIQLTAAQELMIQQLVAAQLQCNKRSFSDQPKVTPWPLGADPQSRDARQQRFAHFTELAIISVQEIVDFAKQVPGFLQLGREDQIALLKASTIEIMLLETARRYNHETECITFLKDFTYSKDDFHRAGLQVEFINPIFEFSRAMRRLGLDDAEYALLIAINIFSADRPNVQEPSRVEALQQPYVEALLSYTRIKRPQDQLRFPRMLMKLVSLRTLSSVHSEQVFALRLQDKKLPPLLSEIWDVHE

[6] = species: Mus musculus; assay: Activation of LXR in mouse 3T3L1 preadipocytes assessed as decrease in triglyceride level at 1 to 10 uM for 3 days measured on day 6; format: cell-based; how it was run: as §1

Cc1cc2c(c(C)c1CCO)C(=O)[C@@](C)(O)[C@@H]2O
viability at 24 h, 10 µM [1]: 100%

CC1(C)C[C@@H](O)C[C@]2(C)[C@@H]1[C@H](O)C[C@@]13C[C@@H](CC[C@H]12)[C@](C)(O)C3
Activity [2]: Active
Activity [3]: Dose-dependent effect
viability at 24 h, 10 µM [1]: 100%

CC1(C)C[C@@H](O)C[C@]2(C)[C@@H]1[C@H](O)C[C@@]13C[C@@](O)(CC[C@H]12)[C@](C)(O)C3
Activity [2]: Active
Activity [3]: Dose-dependent effect
viability at 24 h, 10 µM [1]: 100%

Cc1cc2c(c(C)c1CCO)C(=O)[C@H](C)[C@@H]2O
viability at 24 h, 10 µM [1]: 100%

Cc1cc2c(c(C)c1CCO[C@@H]1O[C@H](CO)[C@@H](O)[C@H](O)[C@H]1O)C(=O)C(C)(C)[C@H]2O
viability at 24 h, 10 µM [1]: 100%

Cc1cc2c(c(C)c1CCO[C@@H]1O[C@H](CO)[C@@H](O)[C@H](O)[C@H]1O)C(=O)[C@H](C)[C@@H]2O
viability at 24 h, 10 µM [1]: 100%

Cc1cc2c(c(C)c1CCO)C(=O)[C@@H](C)[C@@H]2O
Activity [2]: Active
Activity [3]: Dose-dependent effect
viability at 24 h, 10 µM [1]: 100%

CC1(C)C[C@@H](O[C@@H]2O[C@H](CO)[C@@H](O)[C@H](O)[C@H]2O)C[C@]2(C)[C@@H]1CC[C@@]13C[C@@H](CC[C@H]12)[C@](C)(O)C3
viability at 24 h, 10 µM [1]: 100%

Cc1c(CCO)c(CO)cc2c1C(=O)[C@@H](C)[C@@H]2O
viability at 24 h, 10 µM [1]: 100%

O=C(O)Cc1cccc(OCCCN(Cc2cccc(C(F)(F)F)c2Cl)CC(c2ccccc2)c2ccccc2)c1
Activity [4]: Active
Activity [5]: Active

Cc1c(CCO)c(CO)cc2c1C(=O)[C@H](C)[C@@H]2O
Activity [2]: Active
Activity [3]: Dose-dependent effect
Activity [4]: Active
Activity [5]: Active
viability at 24 h, 10 µM [1]: 100%

C=C1[C@@H]2CC[C@H]3[C@]4(C)C[C@H](O[C@@H]5O[C@H](CO)[C@@H](O)[C@H](O)[C@H]5O)CC(C)(C)[C@H]4CC[C@]3(C2)[C@H]1O
viability at 24 h, 10 µM [1]: 100%

Cc1cc2c(c(CO)c1CCO)C(=O)[C@@](C)(O)C2=O
viability at 24 h, 10 µM [1]: 100%

Cc1cc2c(c(C)c1CCO)C(=O)C(C)(C)[C@@H]2O
viability at 24 h, 10 µM [1]: 100%

Cc1cc2c(c(C)c1CCO)C(=O)[C@](C)(CO)[C@@H]2O
viability at 24 h, 10 µM [1]: 100%

Cc1cc2c(c(CO)c1CCO)C(=O)[C@](C)(CO)[C@@H]2O
viability at 24 h, 10 µM [1]: 100%

C=C1[C@@H]2CC[C@H]3[C@]4(C)C[C@H](O)CC(C)(C)[C@H]4[C@H](O)C[C@]3(C2)[C@H]1O
viability at 24 h, 10 µM [1]: 100%

Cc1cc2c(c(C)c1CCO[C@@H]1O[C@H](CO)[C@@H](O)[C@H](O)[C@H]1O)C(=O)[C@@H](C)[C@@H]2O
viability at 24 h, 10 µM [1]: 100%

C=C1[C@@H]2CC[C@H]3[C@]4(C)C[C@H](O)CC(C)(C)[C@H]4CC[C@]3(C2)[C@H]1O
viability at 24 h, 10 µM [1]: 100%

Cc1cc2c(c(CO)c1CCO)C(=O)[C@H](C)[C@@H]2O
viability at 24 h, 10 µM [1]: 100%

Cc1cc2c(c(CO)c1CCO)C(=O)[C@@H](C)[C@@H]2O
viability at 24 h, 10 µM [1]: 100%

CC1(C)C[C@@H](O)C[C@]2(C)[C@@H]1CC[C@@]13C[C@@H](CC[C@@H]21)[C@@](O)(CO)[C@@H]3O
viability at 24 h, 10 µM [1]: 100%

Cc1cc2c(c(C)c1CCO)C(=O)[C@](C)(O)[C@@H]2O
viability at 24 h, 10 µM [1]: 100%

COc1ccc2cc3[n+](cc2c1OC)CCc1cc2c(cc1-3)OCO2
Activity [6]: Active
